ChEMBL document CHEMBL6083228, “A novel hydrophobic tag leads to the efficient degradation of programmed death-ligand 1” (RSC Med Chem, 2024)
Activity calls are given as the source filed them. The calls are words filed in the database; no cut-off is given here.

Columns and labels:
[1] = biological target: Programmed cell death 1 ligand 1 (Homo sapiens) (UniProt Q9NZQ7); test: Induction of hydrophobic tag tethering degradation of PD-L1 in human NCI-H460 cells incubated for 24 hrs by Western blot analysis; format: cell-based; conditions: dose 1-10 µM
Programmed cell death 1 ligand 1 (Homo sapiens), sequence (Q9NZQ7 whole entry): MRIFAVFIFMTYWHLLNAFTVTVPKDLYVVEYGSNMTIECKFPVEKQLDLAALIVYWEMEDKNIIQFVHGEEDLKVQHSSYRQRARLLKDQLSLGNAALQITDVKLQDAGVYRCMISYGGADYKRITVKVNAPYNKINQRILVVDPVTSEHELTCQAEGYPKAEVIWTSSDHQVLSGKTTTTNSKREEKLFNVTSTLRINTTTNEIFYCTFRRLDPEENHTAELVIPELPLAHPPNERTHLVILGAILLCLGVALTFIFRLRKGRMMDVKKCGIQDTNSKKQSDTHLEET
How it was run: (§1)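 Cells seeded at 1×10^6 per well, incubated overnight, then exposed to DMSO or compound for 24 h. RIPA lysates were denatured at 100 °C for 15 min in SDS-PAGE loading buffer and run on 10% SDS-PAGE. Blots were probed overnight at 4 °C with anti-PD-L1 (1:1000), then a secondary (1:5000), with ECL detection. Bands were semi-quantified by densitometry.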

NCI-H460 [2] = test: Cytotoxicity against human NCI-H460 cells at 10 uM incubated for 24 to 72 hrs by MTT assay; format: functional, cell-based; conditions: time 24-72 hrs
How it was run: (§2)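 NCI-H460 cells seeded at 4×10^3 per well in complete RPMI-1640 (10% FBS, 37 °C, 5% CO2), left 24 h, then given DMSO or compound in DMSO. MTT (5 mg mL⁻¹ in PBS) added after 24, 48 and 72 h exposure, 4 h further; formazan dissolved in isopropanol, absorbance at 570 nm. Triplicate; viability relative to DMSO group (100%).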

[3] = biological target: Programmed cell death 1 ligand 1 (Homo sapiens) (UniProt Q9NZQ7); test: Induction of hydrophobic tag tethering degradation of PD-L1 in human NCI-H460 cells at 10 uM incubated for 24 hrs by Western blot analysis; format: cell-based; how it was run: as §1
[4] = biological target: Programmed cell death 1 ligand 1 (Homo sapiens) (UniProt Q9NZQ7); test: Induction of hydrophobic tag tethering degradation of PD-L1 in human NCI-H460 cells at 1 to 10 uM incubated for 24 hrs by Western blot analysis; format: cell-based; conditions: dose 1-10 µM; how it was run: as §1
[5] = biological target: Programmed cell death 1 ligand 1 (Homo sapiens) (UniProt Q9NZQ7); test: Induction of hydrophobic tag tethering degradation of PD-L1 in human NCI-H460 cells at 10 uM incubated for 24 hrs in presence of MG132 by Western blot analysis; format: cell-based
NCI-H460 [6] = test: Cytotoxicity against human NCI-H460 cells at 0.5 to 10 uM incubated for 24 to 72 hrs by MTT assay; format: functional, cell-based; conditions: dose 0.5-10 µM, time 24-72 hrs; how it was run: as §2
[7] = biological target: Programmed cell death 1 ligand 1 (Homo sapiens) (UniProt Q9NZQ7); test: Induction of hydrophobic tag tethering degradation of PD-L1 in human HT-1080 cells incubated for 24 hrs by Western blot analysis; format: cell-based; conditions: dose 1-10 µM; how it was run: as §1
[8] = biological target: Programmed cell death 1 ligand 1 (Homo sapiens) (UniProt Q9NZQ7); test: Induction of hydrophobic tag tethering degradation of PD-L1 in human NCI-H460 cells at 10 uM by Western blot analysis; format: cell-based; how it was run: as §1
[9] = biological target: Programmed cell death 1 ligand 1 (Homo sapiens) (UniProt Q9NZQ7); test: Induction of hydrophobic tag tethering degradation of PD-L1 in human NCI-H460 cells by immunofluorescence analysis; format: cell-based
How it was run: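 NCI-H460 cells exposed to compound at various concentrations were fixed in 4% paraformaldehyde for 15 min at room temperature and blocked with 0.5% BSA for 1 h. Anti-PD-L1 (1:200) was applied overnight at 4 °C, then Alexa Fluor 555 donkey anti-rabbit (1:1000) for 30 min in the dark. Nuclei were stained with DAPI and cells imaged by confocal microscopy.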

Cc1c(COc2ccc(CNCCOCCOCCC(=O)NN3CCN(C(c4ccc(F)cc4)c4ccc(F)cc4)CC3)cn2)cccc1-c1ccccc1
Activity [1]: Dose-dependent-effect | Activity (NCI-H460 [2]): Active; Exhibited Mild Cytotoxicity | Activity [3]: Active

Cc1c(COc2ccc(CNCCOCCOCCOCCOCCC(=O)NC(c3ccccc3)c3ccc(C(F)(F)F)cc3)cn2)cccc1-c1ccccc1 (centres undefined)
Activity [3]: inactive

Cc1c(-c2ccccc2)cccc1-c1ccc(CNCCOCCOCCOCCC(=O)NC(c2ccccc2)c2ccc(C(F)(F)F)cc2)cn1 (centres undefined)
Activity [3]: inactive

Cc1c(COc2ccc(CNCCOCCOCCOCCOCCC(=O)NC34CC5CC(CC(C5)C3)C4)cn2)cccc1-c1ccccc1
Activity [3]: inactive

Cc1c(-c2ccccc2)cccc1-c1ccc(CNCCOCCOCCOCCOCCC(=O)NC(c2ccccc2)c2ccccc2)cn1
Activity [3]: Active

Cc1c(-c2ccccc2)cccc1-c1ccc(CNCCOCCOCCC(=O)NC(c2ccccc2)c2ccc(C(F)(F)F)cc2)cn1 (centres undefined)
Activity [3]: inactive

Cc1c(-c2ccccc2)cccc1-c1ccc(CNCCOCCOCCOCCOCCC(=O)NC(c2ccc(F)cc2)c2ccc(F)cc2)cn1
Activity [3]: inactive

Cc1c(-c2ccccc2)cccc1-c1ccc(CNCCOCCOCCOCCC(=O)NC(c2ccccc2)c2ccccc2)cn1
Activity [3]: Active

Cc1c(COc2ccc(CNCCOCCOCCOCCC(=O)NN3CCN(C(c4ccc(F)cc4)c4ccc(F)cc4)CC3)cn2)cccc1-c1ccccc1
Activity [3]: inactive

Cc1c(COc2ccc(CNCCOCCOCCOCCC(=O)NC(C3CCCCC3)C3CCCCC3)cn2)cccc1-c1ccccc1
Activity [3]: inactive

Cc1c(COc2ccc(CNCCOCCOCCOCCC(=O)NC(c3ccccc3)c3ccccc3)cn2)cccc1-c1ccccc1
Activity [3]: Active | Activity [4]: Active; Exhibited Mild Degradation Potency

Cc1c(COc2ccc(CNCCOCCOCCOCCOCCOCCC(=O)NCCNC(=O)C(C)c3ccc(CC(C)C)cc3)cn2)cccc1-c1ccccc1 (centres undefined)
Activity [3]: inactive

Cc1c(-c2ccccc2)cccc1-c1ccc(CNCCOCCOCCC(=O)NC(c2ccc(F)cc2)c2ccc(F)cc2)cn1
Activity [3]: inactive

Cc1c(COc2ccc(CNCCOCCOCCOCCOCCOCCC(=O)NC(c3ccccc3)c3ccccc3)cn2)cccc1-c1ccccc1
Activity [3]: inactive

Cc1c(-c2ccccc2)cccc1-c1ccc(CNCCOCCOCCOCCOCCC(=O)NN2CCN(C(c3ccc(F)cc3)c3ccc(F)cc3)CC2)cn1
Activity [3]: inactive

Cc1c(-c2ccccc2)cccc1-c1ccc(CNCCOCCOCCOCCOCCC(=O)NC(c2ccccc2)c2ccc(C(F)(F)F)cc2)cn1 (centres undefined)
Activity [3]: inactive

Cc1c(COc2ccc(CNCCOCCOCCOCCOCCOCCC(=O)NC34CC5CC(CC(C5)C3)C4)cn2)cccc1-c1ccccc1
Activity [3]: Active

Cc1c(COc2ccc(CNCCOCCOCCC(=O)NC(c3ccccc3)c3ccc(C(F)(F)F)cc3)cn2)cccc1-c1ccccc1 (centres undefined)
Activity [3]: inactive

Cc1c(COc2ccc(CNCCOCCOCCOCCOCCOCCC(=O)NC(C3CCCCC3)C3CCCCC3)cn2)cccc1-c1ccccc1
Activity [3]: inactive

Cc1c(COc2ccc(CNCCOCCOCCC(=O)NC34CC5CC(CC(C5)C3)C4)cn2)cccc1-c1ccccc1
Activity [3]: inactive

Cc1c(COc2ccc(CNCCOCCOCCC(=O)NC(c3ccccc3)c3ccccc3)cn2)cccc1-c1ccccc1
Activity [3]: Active | Activity [4]: Active; Exhibited Mild Degradation Potency

Cc1c(COc2ccc(CNCCOCCOCCOCCOCCC(=O)NC(c3ccccc3)c3ccccc3)cn2)cccc1-c1ccccc1
Activity [3]: Active

Cc1c(COc2ccc(CNCCOCCOCCC(=O)NCCNC(=O)C(C)c3ccc(CC(C)C)cc3)cn2)cccc1-c1ccccc1 (centres undefined)
Activity [3]: inactive

Cc1c(-c2ccccc2)cccc1-c1ccc(CNCCOCCOCCOCCC(=O)NC(c2ccc(F)cc2)c2ccc(F)cc2)cn1
Activity [3]: inactive

Cc1c(COc2ccc(CNCCOCCOCCOCCC(=O)NCCNC(=O)C(C)c3ccc(CC(C)C)cc3)cn2)cccc1-c1ccccc1 (centres undefined)
Activity [3]: inactive

Cc1c(COc2ccc(CNCCOCCOCCC(=O)NC(C3CCCCC3)C3CCCCC3)cn2)cccc1-c1ccccc1
Activity [3]: inactive

Cc1c(COc2ccc(CNCCOCCOCCOCCOCCC(=O)NC(C3CCCCC3)C3CCCCC3)cn2)cccc1-c1ccccc1
Activity [3]: inactive

Cc1c(COc2ccc(CNCCOCCOCCOCCC(=O)NC34CC5CC(CC(C5)C3)C4)cn2)cccc1-c1ccccc1
Activity [3]: inactive

Cc1c(-c2ccccc2)cccc1-c1ccc(CNCCOCCOCCC(=O)NN2CCN(C(c3ccc(F)cc3)c3ccc(F)cc3)CC2)cn1
Activity [1]: Dose-dependent-effect | Activity [5]: Not active; Result Indicates That Degradation Of Pd-L1 Occurs Through Proteosome Pathway | Activity (NCI-H460 [6]): Not active; Exhibited Almost No Cytotoxicity | Activity [3]: Active | Activity [7]: Dose-dependent-effect | Activity [8]: Time-dependent-effect; Almost No Degradation Activity Observed For 72 Hrs | Activity [9]: Dose-dependent-effect

Cc1c(-c2ccccc2)cccc1-c1ccc(CNCCOCCOCCOCCC(=O)NN2CCN(C(c3ccc(F)cc3)c3ccc(F)cc3)CC2)cn1
Activity [1]: Dose-dependent-effect | Activity [5]: Not active; Result Indicates That Degradation Of Pd-L1 Occurs Through Proteosome Pathway | Activity (NCI-H460 [6]): Not active; Exhibited Almost No Cytotoxicity | Activity [3]: Active | Activity [7]: Dose-dependent-effect | Activity [8]: Time-dependent-effect; Almost No Degradation Activity Observed For 72 Hrs | Activity [9]: Dose-dependent-effect

Cc1c(COc2ccc(CNCCOCCOCCOCCOCCC(=O)NN3CCN(C(c4ccc(F)cc4)c4ccc(F)cc4)CC3)cn2)cccc1-c1ccccc1
Activity [3]: inactive

Cc1c(COc2ccc(CNCCOCCOCCOCCOCCC(=O)NCCNC(=O)C(C)c3ccc(CC(C)C)cc3)cn2)cccc1-c1ccccc1 (centres undefined)
Activity [3]: inactive

Cc1c(-c2ccccc2)cccc1-c1ccc(CNCCOCCOCCC(=O)NC(c2ccccc2)c2ccccc2)cn1
Activity [3]: inactive
